# According to the RNAGym collection of RNA variant scans (doi:10.1126/science.aae0568):
# Fewer inactive variants are shown than the library holds.
# B1: tRNA (parent)
# chain: GUUCCGUUGGCGUAAUGGUAACGCGUCUCCCUCCUAAGGAGAAGACUGCGGGUUCGAGUCCCGUACGGAACG
# Variants of: B1
# Assay: yeast fitness relative to wild type (ratio to wild type); higher = fitter; tRNA-Arg(CCU), competitive growth, 37 C, YPD
# Summary of the method: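 A pool of Saccharomyces cerevisiae strains, each with a tRNA-Arg(CCU) gene variant at the native genomic locus, was competed in YPD at 37°C for 24 hours across six parallel replicates. The variants had been chemically synthesised at a 3% per-site mutation rate over 69 sites, and gene amplicons before and after competition were read by 100-nucleotide paired-end sequencing. Darwinian fitness relative to wild type rested on changes in genotype frequencies. Genotypes required ≥ 100 starting reads, and estimates < 0.5 were set to 0.5.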
row,Variant,yeast fitness
1,U7A A40U C61G G67U,≤ 0.5
2,U7A G23C C49G,0.566
3,U7A U8A G10C C27G C34G C55U,0.527
4,U7A G10C G52A U54C C60G,0.518
5,U7A G12C C27G C31A C46A G56C,0.587
6,U7A A20G C61A,0.616
7,U7A C62U,0.888
8,U7A G10A C33A A36C G67C,≤ 0.5
9,U7A C61G,0.563
10,U7A A20G C49G G67A,≤ 0.5
11,U7A G58C,0.918
12,U7A A43C G48A A57C G68U,≤ 0.5
13,U7A C30U A65C,0.633
14,U7A C24U,0.669
15,U7A G23A C29A C55A,≤ 0.5
16,U7A G17C C24G C29A,≤ 0.5
17,U7A C24U A69U,≤ 0.5
18,U7A C11U,0.686
19,U7A C11A,≤ 0.5
20,U7A C30U C66U,≤ 0.5
21,U7A C33A A45C C49U,≤ 0.5
22,U7A C24U C30U C31G A57G,≤ 0.5
23,U7A A15U U53C,≤ 0.5
24,U7A A45G C61A A70G,≤ 0.5

row,Variant,yeast fitness
1,U7A A20G G23A A40G U47C A70C,≤ 0.5
2,U7A C11G C31G U32C A43U,≤ 0.5
3,U7A C27U A69U,0.691
4,U7A A20G,0.713
5,U7A A20C,0.733
6,U7A C11A A20G G23A U26G G50A G52A C60U C61G,≤ 0.5
7,U7A A21C C29U A37G A57G,≤ 0.5
8,U7A C11U A15G A65C,≤ 0.5
9,U7A C34A A42C G58A,≤ 0.5
10,U7A G10A C31G,≤ 0.5
11,U7A C46G A65U,0.686
12,U7A C46G A65C,0.848
13,U7A A37G A40G A43G G52C U59G C66U A69U,≤ 0.5
14,U7A A20U G23C U26A C33A A57U,≤ 0.5
15,U7A C27U C66A,≤ 0.5
16,U7A C29U C34A G50C A65C,≤ 0.5
17,U7A G44C C49U C61A C62U C66U,≤ 0.5
18,U7A A21U G41A U64A,≤ 0.5
19,U7A G9C G17C C49U C62G,≤ 0.5
20,U7A A21U A65C,0.577
21,U7A C49A G56A,0.594
22,U7A C46G,0.787
23,U7A A20G A43C A57U,≤ 0.5
24,U7A G9C G17C G48A C60U,≤ 0.5

row,Variant,yeast fitness
1,U7A A14U G68A,≤ 0.5
2,U7A G51C G56C C61A,≤ 0.5
3,U7A G12A C24U G25C A42U,≤ 0.5
4,U7A G38A A43U,0.53
5,U7A C11U A40G A42U C62A,≤ 0.5
6,U7A C24G C33U G41C,≤ 0.5
7,U7A A20G G23A U26G A69C,≤ 0.5
8,U7A G9C C30U C34G A37G G68C,≤ 0.5
9,U7A G9C G17C G50A,≤ 0.5
10,U7A G9A U13A G56A,0.535
11,U7A C11A C33U C55G G56A,0.838
12,U7A G10C A40G U53A G63A,≤ 0.5
13,U7A C33A C46U G63U,0.574
14,U7A G39C,0.608
15,U7A G10C U26C C27G U32A,≤ 0.5
16,U7A C29G U32C G38A,≤ 0.5
17,U7A G10A C33A A36C G50U,≤ 0.5
18,U7A C33G C60G G63A,≤ 0.5
19,U7A C27A C29G C30G G51A,0.535
20,U7A A36U A45G U47A G68A,≤ 0.5
21,U7A U8A G67C,≤ 0.5
22,U7A C29G C46G,≤ 0.5
23,U7A C31G G51A U64A C66U G68C,≤ 0.5
24,U7A A21U A42G C55U A70C,≤ 0.5

row,Variant,yeast fitness
1,U7A U8A G10C C27G C34G C55U A57G,≤ 0.5
2,U7A A45U C60A,≤ 0.5
3,U7A A20G G23A U26G G67A,≤ 0.5
4,U7A C34A C46U,≤ 0.5
5,U7A C27U U32C,0.575
6,U7A A43U G52C,≤ 0.5
7,U7A U8C C61U,0.604
8,U7A G9C G17C G48A C62A,≤ 0.5
9,U7A A42G C46G A65C,0.66
10,U7A A45C U47A G68A,≤ 0.5
11,U7A A15C G23C C27U G56A C61A,0.602
12,U7A G10C A57U,≤ 0.5
13,U7A C22A C30U C61U G67A G68U,≤ 0.5
14,U7A C29U C33U U54A,≤ 0.5
15,U7A C24G C29G C30U A40C,0.96
16,U7A C34G C62A,0.696
17,U7A C30U G50C,≤ 0.5
18,U7A A20G G23A U26G G50U,≤ 0.5
19,U7A G23C,0.519
20,U7A G23A,0.722
21,U7A C27A G50C C60U A70C,≤ 0.5
22,U7A G38C A70G,≤ 0.5
23,U7A A21C U54C,≤ 0.5
24,U7A C24U C33A G50A A65C,≤ 0.5

row,Variant,yeast fitness
1,U7A C27G C33A A36G G58A C66U,≤ 0.5
2,U7A G50C U53C C55U,≤ 0.5
3,U7A G9C G17C G48A U54A,≤ 0.5
4,U7A C11A C30A,≤ 0.5
5,U7A A21U G41A,0.619
6,U7A G48A U59C C61A G63A,≤ 0.5
7,U7A C11A A14C C34A,≤ 0.5
8,U7A C46G A69C,0.607
9,U7A G9C C30U C34G,≤ 0.5
10,U7A C49A,0.634
11,U7A C49G,0.779
12,U7A A20G C31U A57C A65U,≤ 0.5
13,U7A G12C C34U,≤ 0.5
14,U7A G10A C27A C30G G41C,≤ 0.5
15,U7A A36G A40U C46G,≤ 0.5
16,U7A G9C G17C C46A G68C,≤ 0.5
17,U7A G50U,0.69
18,U7A G50C,0.684
19,U7A A45C C66U,0.535
20,U7A C30A C31G A43U U54G C62G,≤ 0.5
21,U7A C29U A37C U53A C55U C60A,≤ 0.5
22,U7A A20G G68A,≤ 0.5
23,U7A C22G A57G,≤ 0.5
24,U7A C22G A57U,≤ 0.5

row,Variant,yeast fitness
1,U7A C34G A40C A57U,≤ 0.5
2,U7A C22G C24G U28C G56A A65U,≤ 0.5
3,U7A A43G G51C,0.537
4,U7A A20C G67C,≤ 0.5
5,U7A C27U G52C,0.583
6,U7A G9A U13A A70U,≤ 0.5
7,U7A G23C C34G U35G A40U A70C,≤ 0.5
8,U7A A40U G67A,≤ 0.5
9,U7A A65U A70G,0.677
10,U7A A21C A45G,0.571
11,U7A C27A A65U,0.603
12,U7A A57U U59A A69C,0.702
13,U7A C60G G67C,≤ 0.5
14,U7A A45U,0.672
15,U7A C27A C29G C30G U47A A70G,≤ 0.5
16,U7A A21U G38C A45G U59A,≤ 0.5
17,U7A G25A A65U,0.765
18,U7A A20G C22A A40G G41C,≤ 0.5
19,U7A C49U U59C C62G,≤ 0.5
20,U7A U8A G10C C27G C34G U35C C55U,≤ 0.5
21,U7A A21G,0.738
22,U7A A21C,0.54
23,U7A G9C G17C C61U G68C,≤ 0.5
24,U7A C60G A69G,0.588

row,Variant,yeast fitness
1,U7A A65G,1.03
2,U7A A65C,0.917
3,U7A C29G A36G,≤ 0.5
4,U7A G10A A20C C29A U54A C55U,≤ 0.5
5,U7A G12A A20G G23A U26G,≤ 0.5
6,U7A G9C G17C A43U G48A,≤ 0.5
7,U7A A21U C27G C33G A45U,0.506
8,U7A U8G A14G A36U A43U,≤ 0.5
9,U7A G10C C22U C27G G67A,≤ 0.5
10,U7A G48A,0.99
11,U7A C31G U64A C66U G68C A69G,≤ 0.5
12,U7A A36G,0.662
13,U7A C30U C46U C49U,≤ 0.5
14,U7A U8C G23A G56C C66G,0.677
15,U7A C29G A70U,≤ 0.5
16,U7A C29G A36C G67A,≤ 0.5
17,U7A C60G,0.561
18,U7A C60U,0.652
19,U7A G17A G23A A45C U47A G50A,≤ 0.5
20,U7A G18C A70U,0.662
21,U7A U8A U35C C62A,0.537
22,U7A G10A A40G C60U,≤ 0.5
23,U7A C11G C27U A37C G51C,≤ 0.5
